The test system of experiment [1] is Mus musculus. Kind of experiment: Antifibrotic activity against bleomycin-induced pulmonary fibrosis C57BL/6J mouse model assessed as reduction in alveolar septal swelling at 60 mg/kg, po administered via gavage qd for 14 days at 3 days post bleomycin challenge by hematoxylin and eosin staining based light microscopic analysis. It is filed as functional, organism-based. The method in brief: (§1)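 Intratracheal bleomycin (33 μg) was given to female C57BL/6J mice. Oral gavage started 3 days later and continued once daily for 14 days, with 1.4% DMSO saline as vehicle; n=8. Lungs were formalin-fixed for 24 h and paraffin-embedded. 5 μm sections were H&E-stained and examined by light microscopy at 200×.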

Experiment [2] has as its system Mus musculus. The experiment is described as follows: Antifibrotic activity against bleomycin-induced pulmonary fibrosis C57BL/6J mouse model assessed as reduction in lung coefficient at 60 mg/kg, po administered via gavage qd for 14 days at 3 days post bleomycin challenge. It is filed as functional, organism-based. A digest of the protocol: (§2)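 Bleomycin was given intratracheally (33 μg) to female C57BL/6J mice, 5‒6 weeks old. Daily oral gavage followed for 14 days from day 3, with 1.4% DMSO saline vehicle; n=8 per group. Fresh lungs were weighed and lung index was calculated as lung weight/body weight × 100.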

The test system of experiment [3] is Mus musculus. Kind of experiment: Antifibrotic activity against bleomycin-induced pulmonary fibrosis C57BL/6J mouse model assessed as reduction in oxidative stress by measuring reduction in MDA level in plasma at 60 mg/kg, po administered via gavage qd for 14 days at 3 days post bleomycin challenge. It is filed as functional, organism-based. A digest of the protocol: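 After 33 μg intratracheal bleomycin, female C57BL/6J mice were gavaged once daily for 14 days from day 3 (vehicle saline, 1.4% DMSO; n=8). MDA was measured in heparinized plasma with a kit by absorbance at 532 nm; mean ± SEM.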

Experiment [4] deals with Mus musculus. Kind of experiment: Antifibrotic activity against bleomycin-induced pulmonary fibrosis C57BL/6J mouse model assessed as reduction in IL6 expression in plasma at 60 mg/kg, po administered via gavage qd for 14 days at 3 days post bleomycin challenge by FACSCalibur flow cytometry. It is filed as functional, organism-based. The method in brief:
(§3)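 Female C57BL/6J mice (5‒6 weeks, 20‒25 g) were given 33 μg bleomycin intratracheally in saline under isoflurane. From day 3 they received oral gavage once daily for 14 days, with saline containing 1.4% DMSO as vehicle; n=8 per group. Vena cava blood was heparinized and spun at 3000 rpm for 10 min, and plasma was stored at −20 °C. IL-6, IL-17A and TNF-α were measured by flow cytometry; mean ± SEM.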
(Flow cytometry measures light scatter and fluorescence of single cells or particles in a stream.)

Experiment [5] concerns Mus musculus. Kind of experiment: Antifibrotic activity against bleomycin-induced pulmonary fibrosis C57BL/6J mouse model assessed as reduction in IL17A expression in plasma at 60 mg/kg, po administered via gavage qd for 14 days at 3 days post bleomycin challenge by FACSCalibur flow cytometry. The class given is functional, organism-based. A digest of the protocol:
as §3

In experiment [6] the test system is Mus musculus. The experiment is described as follows: Antifibrotic activity against bleomycin-induced pulmonary fibrosis C57BL/6J mouse model assessed as reduction in TNF-alpha expression in plasma at 60 mg/kg, po administered via gavage qd for 14 days at 3 days post bleomycin challenge by FACSCalibur flow cytometry. It is filed as functional, organism-based. The method in brief: as §3

Experiment [7] concerns the target T1, Tyrosine-protein kinase JAK3 (Homo sapiens, UniProt P52333).
T1 sequence (P52333 whole entry): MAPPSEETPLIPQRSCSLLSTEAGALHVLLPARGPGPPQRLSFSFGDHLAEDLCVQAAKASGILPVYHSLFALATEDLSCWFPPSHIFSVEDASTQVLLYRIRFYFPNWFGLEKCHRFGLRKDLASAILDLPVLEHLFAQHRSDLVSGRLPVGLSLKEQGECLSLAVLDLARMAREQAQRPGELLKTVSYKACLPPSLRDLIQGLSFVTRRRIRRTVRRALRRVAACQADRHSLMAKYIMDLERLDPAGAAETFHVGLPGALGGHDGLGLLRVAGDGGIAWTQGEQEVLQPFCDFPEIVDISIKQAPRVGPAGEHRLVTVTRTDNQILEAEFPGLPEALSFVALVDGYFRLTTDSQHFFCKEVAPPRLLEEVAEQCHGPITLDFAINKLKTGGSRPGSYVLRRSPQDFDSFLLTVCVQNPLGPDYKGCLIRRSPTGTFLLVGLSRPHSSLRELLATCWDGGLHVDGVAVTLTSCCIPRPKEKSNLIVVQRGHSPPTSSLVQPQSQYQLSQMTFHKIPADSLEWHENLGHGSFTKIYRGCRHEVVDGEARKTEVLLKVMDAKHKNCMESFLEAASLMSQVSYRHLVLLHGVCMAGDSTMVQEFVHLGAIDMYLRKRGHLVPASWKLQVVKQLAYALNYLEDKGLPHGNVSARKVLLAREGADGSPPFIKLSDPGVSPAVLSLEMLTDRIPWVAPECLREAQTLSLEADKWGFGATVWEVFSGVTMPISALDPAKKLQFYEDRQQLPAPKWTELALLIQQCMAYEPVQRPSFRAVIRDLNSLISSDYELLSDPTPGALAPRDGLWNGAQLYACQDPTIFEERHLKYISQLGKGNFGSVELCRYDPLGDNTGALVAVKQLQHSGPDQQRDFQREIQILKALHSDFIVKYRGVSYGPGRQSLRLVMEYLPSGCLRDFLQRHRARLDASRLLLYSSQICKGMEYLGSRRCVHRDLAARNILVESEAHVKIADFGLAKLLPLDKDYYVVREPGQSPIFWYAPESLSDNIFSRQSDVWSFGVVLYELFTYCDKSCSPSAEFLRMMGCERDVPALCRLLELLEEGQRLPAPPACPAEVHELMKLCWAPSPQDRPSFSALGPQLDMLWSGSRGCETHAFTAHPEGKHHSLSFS
Kind of experiment: Inhibition of recombinant human N-terminal GST-tagged JAK3 (781 to end residues) expressed in baculovirus infected Sf9 cells using poly (Glu,Tyr) 4:1 as substrate incubated for 60 mins in presence of ATP by ADP-Glo kinase assay. A digest of the protocol:
(§4)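 ADP-Glo luminescent assay run at compound concentrations of 0.1, 1, 10, 100 and 1000 nM. The kinase reaction ran in 1× kinase buffer for 60 min at room temperature. ADP-Glo reagent was then added to stop the reaction and deplete ATP (40 min, RT), followed by detection reagent (30 min, RT) and a luminescence read. IC50s came from curve fitting; means of three experiments.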
(ADP-Glo first removes unused ATP, then detects ADP through luciferase.)

In experiment [8] the target is Tyrosine-protein kinase BTK (Homo sapiens, UniProt Q06187). Kind of experiment: Inhibition of BTK (unknown origin) by ADP-Glo kinase assay. A digest of the protocol: as §4
Sequence of Tyrosine-protein kinase BTK (Q06187 whole entry): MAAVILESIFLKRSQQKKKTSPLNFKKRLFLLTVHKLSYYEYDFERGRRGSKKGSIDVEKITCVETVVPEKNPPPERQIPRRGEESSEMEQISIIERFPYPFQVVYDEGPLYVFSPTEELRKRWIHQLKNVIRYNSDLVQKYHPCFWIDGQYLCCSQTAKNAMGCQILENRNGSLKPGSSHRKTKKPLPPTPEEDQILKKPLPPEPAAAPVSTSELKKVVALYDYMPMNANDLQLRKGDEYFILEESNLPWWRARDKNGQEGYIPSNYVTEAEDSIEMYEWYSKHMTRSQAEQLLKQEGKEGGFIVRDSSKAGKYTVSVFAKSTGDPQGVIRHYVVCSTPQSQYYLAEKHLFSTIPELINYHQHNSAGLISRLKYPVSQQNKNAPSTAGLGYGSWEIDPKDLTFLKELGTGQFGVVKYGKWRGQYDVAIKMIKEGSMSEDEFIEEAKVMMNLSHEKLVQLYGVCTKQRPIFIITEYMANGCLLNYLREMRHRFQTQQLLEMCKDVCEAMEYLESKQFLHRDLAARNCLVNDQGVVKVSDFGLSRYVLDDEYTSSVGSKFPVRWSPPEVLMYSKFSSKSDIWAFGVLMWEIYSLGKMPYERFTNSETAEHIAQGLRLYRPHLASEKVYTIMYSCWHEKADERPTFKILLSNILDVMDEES
Experiment [9] in a line: Cytotoxicity against human NHBE cells assessed as reduction in cell viability by CCK8 assay. The class given is cell-based. A digest of the protocol:
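Human bronchial epithelial (HBE) cells were tested for growth inhibition by CCK-8 assay. IC50 values are means of three separate experiments.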
Background: Formazan colour is commonly taken as a measure of viable cells.

In experiment [10] the test system is Mus musculus. Kind of experiment: Antifibrotic activity against bleomycin-induced pulmonary fibrosis C57BL/6J mouse model assessed as reduction in alveolar septal swelling at 30 to 60 mg/kg, po administered via gavage qd for 14 days at 3 days post bleomycin challenge by hematoxylin and eosin staining based light microscopic analysis. It is filed as functional, organism-based. The method in brief:
as §1

Experiment [11] relates to Mus musculus. Kind of experiment: Antifibrotic activity against po dosed bleomycin-induced pulmonary fibrosis C57BL/6J mouse model assessed as reduction in alveolar septal swelling administered via gavage qd for 14 days at 3 days post bleomycin challenge by hematoxylin and eosin staining based light microscopic analysis. It is filed as functional, organism-based. The method in brief:
as §1

The subject of experiment [12] is Mus musculus. The experiment is described as follows: Antifibrotic activity against bleomycin-induced pulmonary fibrosis C57BL/6J mouse model assessed as reduction in lung coefficient at 30 to 60 mg/kg, po administered via gavage qd for 14 days at 3 days post bleomycin challenge. It is filed as functional, organism-based. A digest of the protocol: as §2
Experiment [13] deals with Mus musculus. Kind of experiment: Antifibrotic activity against bleomycin-induced pulmonary fibrosis C57BL/6J mouse model assessed as reduction in collagen deposition by measuring hydroxyproline content in lungs at 60 mg/kg, po administered via gavage qd for 14 days at 3 days post bleomycin challenge by hydroxyproline assay. It is filed as functional, organism-based. A digest of the protocol:
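Bleomycin model in female C57BL/6J mice: 33 μg intratracheal, then daily oral dosing for 14 days beginning on day 3, vehicle saline with 1.4% DMSO, n=8. Lungs were perfused with saline and lavaged with PBS/1 mM EDTA. The left lobe was assayed for hydroxyproline with a kit by absorbance at 550 nm; mean ± SEM.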

The subject of experiment [14] is Mus musculus. The experiment is described as follows: Antifibrotic activity against bleomycin-induced pulmonary fibrosis C57BL/6J mouse model assessed as reduction in IL6 expression in plasma at 30 to 60 mg/kg, po administered via gavage qd for 14 days at 3 days post bleomycin challenge by FACSCalibur flow cytometry. The class given is functional, organism-based. The method in brief:
as §3

Experiment [15] concerns Mus musculus. The experiment is described as follows: Antifibrotic activity against bleomycin-induced pulmonary fibrosis C57BL/6J mouse model assessed as reduction in IL17A expression in plasma at 30 to 60 mg/kg, po administered via gavage qd for 14 days at 3 days post bleomycin challenge by FACSCalibur flow cytometry. The class given is functional, organism-based. The method in brief: as §3

For experiment [16], the system named is Mus musculus. Kind of experiment: Antifibrotic activity against bleomycin-induced pulmonary fibrosis C57BL/6J mouse model assessed as reduction in TNF-alpha expression in plasma at 30 to 60 mg/kg, po administered via gavage qd for 14 days at 3 days post bleomycin challenge by FACSCalibur flow cytometry. It is filed as functional, organism-based. A digest of the protocol: as §3

Experiment [17] relates to Mus musculus. Kind of experiment: Antifibrotic activity against bleomycin-induced pulmonary fibrosis C57BL/6J mouse model assessed as reduction in air-sacculitis at 30 to 60 mg/kg, po administered via gavage qd for 14 days at 3 days post bleomycin challenge by hematoxylin and eosin staining based light microscopic analysis. It is filed as functional, organism-based. The method in brief:
as §1

Experiment [18] relates to Mus musculus. The experiment is described as follows: Antifibrotic activity against bleomycin-induced pulmonary fibrosis C57BL/6J mouse model assessed as reduction in collagen deposition in lungs at 60 mg/kg, po administered via gavage qd for 14 days at 3 days post bleomycin challenge by Masson's Trichrome staining analysis. It is filed as functional, organism-based. A digest of the protocol: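 Female C57BL/6J mice received 33 μg intratracheal bleomycin, then once-daily gavage for 14 days from day 3 (1.4% DMSO saline vehicle; n=8). Lungs were fixed in formalin for 24 h and paraffin-embedded. 5 μm sections were stained with Masson's trichrome and viewed by light microscopy at 200×.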

In ChEMBL document CHEMBL4613238, “Synthesis and biological activity of thieno[3,2-d]pyrimidines as potent JAK3 inhibitors for the treatment of idiopathic pulmonary fibrosis” (Bioorg Med Chem, 2020) one finds Activity and IC50 data, which are given here for five compounds.

The term IC50 denotes the concentration needed to halve the response being measured.

Calls of active or inactive are those of the source. The calls are words filed in the database; no cut-off is given here.

As to `COc1cc2ncnc(Nc3ccc(F)c(Cl)c3)c2cc1OCCCN1CCOCC1`, the result with Mus musculus [1], with Mus musculus [2], in the experiment on Mus musculus [3], in the experiment with Mus musculus [4], in the experiment with Mus musculus [5] and in the experiment on Mus musculus [6] was Active.

For the compound `C=CC(=O)Nc1cccc(Nc2nc(Nc3ccc(OCCOC)cc3)ncc2F)c1` [SPEBRUTINIB], the IC50 in experiment [7] came out at 66.5 nM.

In the case of `C=CC(=O)Nc1cccc(Oc2nc(Nc3ccc(OCCCN4CCOCC4)c(Cl)c3)nc3ccsc23)c1`, the IC50 in [7] is 1.38 nM; in experiment [8], at least 62.4 nM; in experiment [9], 39000 nM. The outcome in the experiment on Mus musculus [10], in the experiment with Mus musculus [12], in the experiment on Mus musculus [13], with Mus musculus [14], with Mus musculus [15] and with Mus musculus [16] was Active. In addition, the result in the experiment with Mus musculus [3], in the experiment on Mus musculus [17] and with Mus musculus [18] was Active. The Activity entry in the experiment with Mus musculus [11] was “Dose-dependent effect”.

For the compound `C=CC(=O)Nc1cccc(Oc2nc(Nc3ccc(CN4CCOCC4)cc3)nc3ccsc23)c1`, the half-inhibitory concentration (IC50) is 85.3 nM in [7], above 100 nM in experiment [8] and 12800 nM in [9].

Regarding `COC(=O)c1ccc2c(c1)NC(=O)/C2=C(\Nc1ccc(N(C)C(=O)CN2CCN(C)CC2)cc1)c1ccccc1`, the outcome in the experiment on Mus musculus [1], in the experiment on Mus musculus [12], in the experiment with Mus musculus [13], in the experiment with Mus musculus [14], with Mus musculus [15] and in the experiment on Mus musculus [16] was Active. Further, the result in the experiment with Mus musculus [3] was Active.
